The subject of data set [1] is HepG2. The data set is described as follows: Cytotoxicity against human HepG2 cells after 94 hrs by MTT assay. Format: functional, cell-based. Conditions: HepG2, 94 h. An outline of the steps: (§1)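 Cells seeded at 5 x 10^5 cells/200 µl/well in 96-well plates, grown in medium with 5% FCS. After 24 h, compounds added at 0–15 µM, with ethanol as vehicle control. Incubated 94 h, then medium replaced. MTT (5 mg/ml) added for 2-3 h at 37 °C and dissolved in DMSO. A620 read in triplicate wells. IC50 taken from the concentration giving 50% loss of viability.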

Data set [2] concerns MDA-MB-361. The data set is described as follows: Cytotoxicity against human MDA-MB-361 cells after 94 hrs by MTT assay. Format: functional, cell-based. Conditions: MDA-MB-361, 94 h. An outline of the steps:
as §1
On the technique in general: Tetrazolium dyes change colour on reduction, which living cells bring about.

A further data set relates to SK-MEL-1. The data set is described as follows: Cytotoxicity against human SK-MEL-1 cells after 94 hrs by MTT assay. The format is functional, cell-based. Conditions: for pIC50: SK-MEL-1, 94 h. An outline of the steps:
as §1

The subject of the next data set is A549. The data set is described as follows: Cytotoxicity against human A549 cells after 94 hrs by MTT assay. Format: functional, cell-based. Conditions: for pIC50: A549, 94 h. An outline of the steps:
as §1

In the next data set the test system is HL-60. Kind of data set: Cytotoxicity against human HL60 cells after 94 hrs by MTT assay. Format: functional, cell-based. Conditions: for pIC50: HL-60, 94 h. The method in brief: as §1
For another data set, the system named is HFL1. Kind of data set: Cytotoxicity against human HFL1 cells after 94 hrs by MTT assay. Conditions: hfl1, 94 h. The format is cell-based. An outline of the steps: as §1
In data set [3] the test system is HepG2. The data set is described as follows: Modulation of lipid peroxidation in human HepG2 cells assessed as malondialdehyde production after 24 hrs by thiobarbituric acid assay. The format is functional, cell-based. The method in brief: (§2)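 Cells exposed for 24 h to vehicle or to 25, 50 or 100 µM compound. Malondialdehyde measured spectrophotometrically by thiobarbituric acid assay and expressed as nmol MDA per 10^6 cells. Means ± SD of five experiments.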

In data set [4] the test system is HepG2. The data set is described as follows: Induction of apoptosis in human HepG2 cells assessed as upregulation of cytochrome c expression at 15 uM after 24 hrs by Western blotting. Format: functional. An outline of the steps:
(§3)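 Cells (1 × 10^7/well) grown 24 h in serum-free medium at 37 °C, then treated 24 h, with ethanol as control. Harvested by trypsin and lysed in TNN buffer (50 mM Tris-HCl pH 7.4, NP-40, protease inhibitors). Cytosolic fraction taken from a 10,000 g spin. Protein measured by BCA and equal amounts run on 10% SDS-PAGE. Blotted to nitrocellulose, probed with monoclonal antibodies plus a β-actin reprobe, detected by ECL. Densitometry as mean of triplicates.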
(In general: Immunoblotting shows a protein as a band on a membrane.)

Data set [5] deals with HepG2. Kind of data set: Induction of apoptosis in human HepG2 cells assessed as upregulation of caspase 3 expression at 15 uM after 24 hrs by Western blotting. Format: functional, cell-based. An outline of the steps:
as §3

The subject of data set [6] is MDA-MB-361. Kind of data set: Modulation of lipid peroxidation in human MDA-MB-361 cells assessed as malondialdehyde production assessed per 10^6 cells at 25 to 100 uM after 24 hrs by thiobarbituric acid assay. The format is functional. The method in brief:
as §2

The subject of data set [7] is MDA-MB-361. Kind of data set: Induction of apoptosis in human MDA-MB-361 cells assessed as upregulation of cytochrome c expression at 15 uM after 24 hrs by Western blotting. The format is functional. The method in brief:
as §3

Data set [8] deals with MDA-MB-361. Kind of data set: Induction of apoptosis in human MDA-MB-361 cells assessed as upregulation of caspase 3 expression at 15 uM after 24 hrs by Western blotting. The format is functional. The method in brief:
as §3

pIC50: −log10 of the molar value. Active and inactive are the calls of the source. The rule behind the calls is not given here.

For orientation: pIC50 means the IC50 on a negative log10 scale, so that one unit is a factor of ten. The low end stands for a large IC50, the high end for a small IC50. As for `COc1cccc2c1C(=O)c1c(O)c3c(c(O)c1C2=O)C[C@@](O)(C(=O)CO)C[C@@H]3O[C@H]1C[C@H](N)[C@H](O)[C@H](C)O1` [DOXORUBICIN], the pIC50 in the data set on HepG2 [1] is 5.66; with MDA-MB-361 [2], 5.69; with SK-MEL-1, 5.51; with A549 it was 5.44; in the data set on HL-60, 5.50. Further, the Activity result in the data set with HFL1 is “Non-toxic”.

For the molecule `CCCCC/C=C\C/C=C\C/C=C\C/C=C\CCCC(=O)Oc1c(C(C)C)cccc1C(C)C`, the pIC50 was 5.51 in the data set with HepG2 [1], 5.14 in the data set with MDA-MB-361 [2], 5.34 in the data set on A549 and 5.41 in the data set with HL-60. Also, the “growth inhibition (GI)” value in the data set with SK-MEL-1 is “Active”. For the same molecule, the Activity result in the data set with HepG2 [3] is “Dose-dependent effect”; with HepG2 [4], 24.2%. The result in the data set with HepG2 [5] was inactive.

With `CCCCC/C=C\C/C=C\CCCCCCCC(=O)Oc1ccc(C(C)C)cc1C(C)C`, the results for the pIC50 in the data set on HepG2 [1], in the data set with MDA-MB-361 [2] and with SK-MEL-1 were 5.39, 5.49 and 5.31, respectively. For the same molecule, the “growth inhibition (GI)” value with A549 and in the data set with HL-60 was “Active” each time. For the same molecule, the Activity entry was “Non-toxic” in the data set on HFL1, 0.25 nmol in the data set with MDA-MB-361 [6], 35.2% with MDA-MB-361 [7] and 32.6% in the data set with MDA-MB-361 [8].

Take `CCCCC/C=C\C/C=C\C/C=C\C/C=C\CCCC(=O)Oc1ccc(C(C)C)cc1C(C)C`: the pIC50 in the data set on HepG2 [1] is 5.43; in the data set on MDA-MB-361 [2], 5.12; with A549, 5.28; in the data set on HL-60, 5.36. The “growth inhibition (GI)” value with SK-MEL-1 is “Active”. The Activity entry was “Toxic” in the data set with HFL1, “Dose-dependent effect” in the data set on HepG2 [3] and 24.7% in the data set on HepG2 [4]. Further, in the data set with HepG2 [5], the outcome was inactive.

In the case of `CCCCC/C=C\C/C=C\CCCCCCCC(=O)Oc1c(C(C)C)cccc1C(C)C`, the pIC50 in the data set with HepG2 [1] is 5.48; in the data set on MDA-MB-361 [2], 5.56; in the data set on SK-MEL-1 it was 5.39. Further, the “growth inhibition (GI)” value in the data set with A549 and with HL-60 was “Active” throughout. In addition, the Activity entry in the data set on HFL1 was “Non-toxic”; in the data set on MDA-MB-361 [6] it was 0.25 nmol; in the data set with MDA-MB-361 [7], 36.6%; in the data set with MDA-MB-361 [8], 33.7%.

The record behind these values is ChEMBL document CHEMBL1828545, “Synthesis and characterization of novel PUFA esters exhibiting potential anticancer activities: an in vitro study” (Eur J Med Chem, 2011).
